The text below walks through data of ChEMBL document CHEMBL1127562, “N-substituted spirosuccinimide, spiropyridazine, spiroazetidine, and acetic acid aldose reductase inhibitors derived from isoquinoline-1,3-diones. 2” (J Med Chem, 1994).

Test [1] deals with Rattus norvegicus. The experiment in a line: Tested for in vivo inhibition of galactitol accumulation in the sciatic nerve of galactose-fed rats. It counts as functional, organism-based.
The target of test [2] is Aldo-keto reductase family 1 member B1 (Bos taurus, UniProt P16116). Briefly: Compound was tested in vitro for inhibition of aldose reductase activity in partially purified bovine lens preparation. Summed up: (§1)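 Partially purified bovine lens aldose reductase. Reduction of DL-glyceraldehyde substrate followed spectrophotometrically. Activity expressed as average inhibition at the tested concentrations, 1×10^-5, 1×10^-6, 1×10^-7 and 4×10^-6 M as printed; IC50 in M where given.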

Test [3] relates to Rattus norvegicus. The experiment in a line: Tested for in vivo inhibition of galactitol accumulation in the lens of galactose-fed rats. Format: functional, organism-based. As to conditions: Lens of camera-type eye.
Test [4] deals with Rattus norvegicus. Briefly: Tested for in vivo inhibition of galactitol accumulation in the sciatic nerve of galactose-fed rats at the dose of 27.5 (mg/kg/day). It counts as functional. Summed up: (§2)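 Rats were given a 20% galactose diet for 4 days, with the test compound administered in the diet. Sciatic nerve galactitol accumulation was measured, and activity is given as % inhibition at the stated daily dose (mg/kg/day). Values are mean ± SEM, n = 6 animals; p < 0.01 unless indicated. NS means no significant inhibition of polyol accumulation.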

Test [5] deals with Rattus norvegicus. The experiment in a line: Tested for in vivo inhibition of galactitol accumulation in the lens of galactose-fed rats at the dose of 27.5 (mg/kg/day). It counts as functional, Lens of camera-type eye.
The target of test [6] is Aldo-keto reductase family 1 member B1 (Bos taurus) (UniProt P16116). The experiment in a line: Inhibition of aldose reductase activity in partially purified bovine lens preparation at 10e-5 M. Summed up: as §1
In test [7] the test system is Rattus norvegicus. The experiment in a line: Tested for in vivo inhibition of galactitol accumulation in the sciatic nerve of galactose-fed rats at the dose of 55.4 (mg/kg/day). It counts as functional. Summed up: (§3)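 Rats fed a 20% galactose diet for 4 days, with test compound given in the diet at the stated daily dose (mg/kg/day). Read-out is inhibition of galactitol (polyol) accumulation in sciatic nerve. Values are % inhibition, mean ± SEM of six animals; p < 0.01 unless marked (some p < 0.05). NS = no significant inhibition of polyol accumulation. Tolrestat was the reference standard.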

Test [8] concerns Rattus norvegicus. Briefly: Tested for in vivo inhibition of galactitol accumulation in the sciatic nerve of galactose-fed rats at the dose of 50.5 (mg/kg/day). It counts as functional. A digest of the protocol:
as §3

Test [9] concerns Rattus norvegicus. Briefly: Tested for in vivo inhibition of galactitol accumulation in the lens of galactose-fed rats at the dose of 50.5 (mg/kg/day). It counts as functional, Lens of camera-type eye.
Test [10] concerns Rattus norvegicus. The experiment in a line: Tested for in vivo inhibition of galactitol accumulation in the lens of galactose-fed rats at the dose of 86.1 (mg/kg/day). Format: functional, Lens of camera-type eye. Summed up:
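Galactosemic rats were fed 20% galactose for 4 days, with the compound mixed into the diet. […] galactitol accumulation was measured, and activity is given as % inhibition at the stated daily dose (mg/kg/day). Values are mean ± SEM of six animals; p < 0.01 unless indicated. NS means no significant inhibition of polyol accumulation.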

Test [11] concerns Rattus norvegicus. Briefly: Tested for in vivo inhibition of galactitol accumulation in the lens of galactose-fed rats at the dose of 25 (mg/kg/day). Format: functional, Lens of camera-type eye.
In test [12] the test system is Rattus norvegicus. The experiment in a line: Tested for in vivo inhibition of galactitol accumulation in the sciatic nerve of galactose-fed rats at the dose of 25 (mg/kg/day). It counts as functional. Summed up:
as §2

The subject of test [13] is Rattus norvegicus. Briefly: Tested for in vivo inhibition of galactitol accumulation in the lens of galactose-fed rats at the dose of 25.4 (mg/kg/day); NS=Not significant. Format: functional, organism-based. As to conditions: Lens of camera-type eye.
The subject of test [14] is Rattus norvegicus. The experiment in a line: Tested for in vivo inhibition of galactitol accumulation in the sciatic nerve of galactose-fed rats at the dose of 25.4 (mg/kg/day). Format: functional. A digest of the protocol: as §2
Test [15] relates to Rattus norvegicus. The experiment in a line: Tested for in vivo inhibition of galactitol accumulation in the sciatic nerve of galactose-fed rats at the dose of 9.5 (mg/kg/day). Format: functional. Summed up: as §3

“And” between values parts separate entries of the source, which are not always exact repeats. Equal values may be shown once. The source made the active and inactive calls. No cut-off for these calls is given here.

As a reminder, the ED50 is the midpoint of the dose-response relation. Lower therefore signals an effect at a small dose. As usually defined, the IC50 is the concentration that inhibits the measured activity by half. A higher IC50 goes with weaker potency in that assay. In test [1], `O=C1CC2(C(=O)N1)C(=O)N(Cc1ccc(Br)cc1F)C(=O)c1ccccc12` (stereo not drawn) came in with an ED50 of 0.3 mg/kg/day. Further, in test [2], 23 nM corresponded to half-maximal inhibition (IC50). Also, the EC50 in test [3] is 10 mg/kg/day.

By Inhibition is commonly meant the change of the read-out against control, counted positive when it falls. As to `CN1C(=O)c2ccc(Br)cc2C2(CC(=O)N2)C1=O` (stereo not drawn), the Inhibition worked out at 54% in [4] and 36% in test [5].

For orientation: inhibition means the percentage by which the read-out fell short of the control. Turning to `CN1C(=O)CC2(C(=O)N(Cc3ccc(Br)cc3F)C(=O)c3ccccc32)C(=O)N1C` (stereo not drawn), the inhibition result in test [6] was “inactive”. The Inhibition in test [7] stood at 76%.

With `NN1C(=O)CC2(C1=O)C(=O)N(Cc1ccc(Br)cc1F)C(=O)c1ccc(F)cc12` (stereo not drawn), the Inhibition in test [8] worked out at 75%; in test [9], 54%. Moreover, in test [6], the inhibition entry is “inactive”.

Regarding `COC(=O)NC(=O)CC1C(=O)N(C)C(=O)c2ccc(Cl)cc21` (stereo not drawn), the Inhibition was 54% and 81% in [10]; 24% in [11]; 53% in test [12]. Besides, in test [6], the inhibition came out at 65%.

With `COC(=O)NC(=O)CC1C(=O)N(Cc2ccc(Br)cc2F)C(=O)c2cc(OC)ccc21` (stereo not drawn), in [13], the inhibition result is “inactive”. Moreover, the Inhibition in [14] came out at 68%.

As to `CN1C(=O)CC2(C1=O)C(=O)N(Cc1nc3cc(C(F)(F)F)ccc3s1)C(=O)c1ccccc12` (stereo not drawn), in test [6], the inhibition entry was “inactive”. The molecule further displayed an Inhibition in test [15] of 82%.
